Data as given in ChEMBL document CHEMBL1138360, “Hypoxia-selective 3-alkyl 1,2,4-benzotriazine 1,4-dioxides: the influence of hydrogen bond donors on extravascular transport and antitumor activity” (J Med Chem, 2007).

Tests used:
[1] = test system: HT-29; assay: Ratio of IC50 for HT29 cells in aerobic condition to IC50 for HT29 cells in hypoxic condition after 4 hrs; assay type: functional, Homo sapiens
Procedure, shortened: (§1)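 Aerobic and anoxic (H2/Pd chamber) IC50s measured in the same experiment after 4 h exposure, HT29 or SiHa cells. Ratio computed as aerobic IC50/anoxic IC50.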

[2] = test system: HT-29; assay: Drug penetration in anoxic HT29 cells assessed as penetration half distance; assay type: ADME, cell-based; details: human
[3] = test system: HT-29; assay: Cytotoxicity against HT29 cells under hypoxic condition after 4 hrs; assay type: functional, cell-based; details: Homo sapiens, HT-29, 4 h
Procedure, shortened: (§2)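 HT29 or SiHa cells exposed to drug for 4 h in 96-well plates under anoxia (H2/Pd anaerobic chamber). IC50 determined.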

[4] = test system: SiHa; assay: Ratio of IC50 for SiHa cells in aerobic condition to IC50 for SiHa cells in hypoxic condition after 4 hrs; assay type: functional, Homo sapiens; procedure, shortened: as §1
[5] = test system: HT-29; assay: Diffusion coefficient, D in aerobic HT29 multicellular layers; assay type: ADME, cell-based; details: human
Procedure, shortened: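 Drug flux measured through HT29 multicellular layers on Teflon support membranes under 95% O2 at 37 °C, 50 µM initial donor concentration. Donor and receiver levels fitted with a diffusion model. Layer thickness estimated from flux of internal standard urea.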

[6] = test system: HT-29; assay: Cell viability in anoxic HT29 cells assessed as drug level providing 10% surviving fraction by clonogenic assay; assay type: cell-based; details: human
[7] = test system: SiHa; assay: Cytotoxicity against SiHa cells under hypoxic condition after 4 hrs; assay type: functional, cell-based; details: Homo sapiens; procedure, shortened: as §2
[8] = Solubility in culture medium in presence of 5% fetal calf serum; assay type: physicochemical; details: culture medium with 5% fetal calf serum
Procedure, shortened: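 Solubility determined at 22 °C in culture medium containing 5% fetal calf serum.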

| Penetration half distance [2] | D [5] | solubility [8] | Compound | Ratio IC50 [1] | IC50 [3] | Ratio IC50 [4] | Activity [6] | IC50 [7] |
| --- | --- | --- | --- | --- | --- | --- | --- | --- |
| 34 µm | 6.5 10^-7cm2/sec |  | [O-][n+]1nc(CCCN2CCCCC2)[n+]([O-])c2ccccc21 | 36 | 1 µM | 55 | 1.5 µM·h | 0.6 µM |
| 34 µm |  |  | CCc1n[n+]([O-])c2cc(OCCN(C)C)ccc2[n+]1[O-] | 105 | 0.7 µM | 128 | 1.8 µM·h | 0.5 µM |
|  |  | 4 mM | CCc1n[n+]([O-])c2ccc(C)cc2[n+]1[O-].Cl |  |  |  |  |  |
| 34 µm |  |  | CCc1n[n+]([O-])c2cc(OCCOC)ccc2[n+]1[O-] | 69 | 4.7 µM | 116 | 40.7 µM·h | 1.8 µM |
|  |  | 42 mM | Cl.[O-][n+]1nc(CCN2CCOCC2)[n+]([O-])c2ccccc21 |  |  |  |  |  |
| 34 µm |  |  | [O-][n+]1nc(-c2ccccc2)[n+]([O-])c2ccccc21 | 2 | 4.4 µM | 1 |  | 2.2 µM |
| 34 µm |  |  | CN(C)CCCc1n[n+]([O-])c2ccccc2[n+]1[O-] | 71 | 0.39 µM | 58 | 2.1 µM·h | 0.2 µM |
|  |  | 23 mM | COc1n[n+]([O-])c2ccccc2[n+]1[O-].Cl |  |  |  |  |  |
| 34 µm | 19.15 10^-7cm2/sec |  | Cc1n[n+]([O-])c2ccccc2[n+]1[O-] | 67 | 4.1 µM | 57 | 25.3 µM·h | 3 µM |
| 34 µm |  |  | CCc1n[n+]([O-])c2ccc(OCCCO)cc2[n+]1[O-] | 54 | 17 µM | 105 | 108.9 µM·h | 8.6 µM |
|  |  | 7 mM | Cc1ccc2c(c1)[n+]([O-])c(CCO)n[n+]2[O-].Cl |  |  |  |  |  |
|  |  | > 46 mM | Cl.[O-][n+]1nc(CCCN2CCOCC2)[n+]([O-])c2ccccc21 |  |  |  |  |  |
|  |  | 21 mM | COCCCc1n[n+]([O-])c2ccccc2[n+]1[O-].Cl |  |  |  |  |  |
| 34 µm |  |  | COc1n[n+]([O-])c2ccccc2[n+]1[O-] | 1 | 3.1 µM | 4 |  | 1.1 µM |
|  |  | 2 mM | CCc1n[n+]([O-])c2cc(OCCOC)ccc2[n+]1[O-].Cl |  |  |  |  |  |
| 34 µm |  |  | CCc1n[n+]([O-])c2ccc(C)cc2[n+]1[O-] | 63 | 11.4 µM | 214 | 52.4 µM·h | 3.6 µM |
|  |  | 28 mM | Cc1n[n+]([O-])c2ccccc2[n+]1[O-].Cl |  |  |  |  |  |
|  |  | 21 mM | CCc1n[n+]([O-])c2ccc(OCCO)cc2[n+]1[O-].Cl |  |  |  |  |  |
| 34 µm |  |  | CCc1n[n+]([O-])c2ccc(OCCOC)cc2[n+]1[O-] | 120 | 17.9 µM | 70 | 213.2 µM·h | 14.2 µM |

| Penetration half distance [2] | D [5] | solubility [8] | Compound | Ratio IC50 [1] | IC50 [3] | Ratio IC50 [4] | Activity [6] | IC50 [7] |
| --- | --- | --- | --- | --- | --- | --- | --- | --- |
|  |  | 50 mM | Cl.[O-][n+]1nc(CCCO)[n+]([O-])c2ccccc21 |  |  |  |  |  |
| 34 µm |  |  | [O-][n+]1nc(CCN2CCOCC2)[n+]([O-])c2ccccc21 | 107 | 3.8 µM | 225 | 10 µM·h | 2.2 µM |
| 34 µm | 4.94 10^-7cm2/sec |  | [O-][n+]1nc(CCCO)[n+]([O-])c2ccccc21 | 110 | 3.7 µM | 85 | 30.2 µM·h | 3.1 µM |
|  |  | 3 mM | CCc1n[n+]([O-])c2ccc(OCCOC)cc2[n+]1[O-].Cl |  |  |  |  |  |
|  |  | 43 mM | Cl.[O-][n+]1nc(CCCN2CCCCC2)[n+]([O-])c2ccccc21 |  |  |  |  |  |
| 34 µm | 4.41 10^-7cm2/sec |  | [O-][n+]1nc(CCO)[n+]([O-])c2ccccc21 | 153 | 3.7 µM | 526 | 18.1 µM·h | 1.7 µM |
|  |  | 51 mM | CN(C)CCCc1n[n+]([O-])c2ccccc2[n+]1[O-].Cl |  |  |  |  |  |
|  |  | > 51 mM | CCc1n[n+]([O-])c2cc(OCCN(C)C)ccc2[n+]1[O-].Cl |  |  |  |  |  |
|  |  | 3 mM | COCCc1n[n+]([O-])c2ccc(C)cc2[n+]1[O-].Cl |  |  |  |  |  |
| 34 µm |  |  | CCc1n[n+]([O-])c2ccc(OCCO)cc2[n+]1[O-] | 54 | 14.4 µM | 203 | 97.3 µM·h | 7.9 µM |
| 34 µm | 17.34 10^-7cm2/sec |  | COCCc1n[n+]([O-])c2ccc(C)cc2[n+]1[O-] | 63 | 6.6 µM | 150 | 57.9 µM·h | 1.9 µM |
| 34 µm |  |  | CCc1n[n+]([O-])c2cc(OCCCO)ccc2[n+]1[O-] | 146 | 6.9 µM | 161 | 31.6 µM·h | 2.7 µM |
|  |  | 17 mM | CCc1n[n+]([O-])c2cc(OCCCO)ccc2[n+]1[O-].Cl |  |  |  |  |  |
|  |  | 0.3 mM | Cl.[O-][n+]1nc(-c2ccccc2)[n+]([O-])c2ccccc21 |  |  |  |  |  |
| 34 µm | 7.47 10^-7cm2/sec |  | [O-][n+]1nc(CCCN2CCOCC2)[n+]([O-])c2ccccc21 | 91 | 2.2 µM | 132 | 3.2 µM·h | 1 µM |
| 34 µm |  |  | Cc1ccc2c(c1)[n+]([O-])c(CCO)n[n+]2[O-] | 82 | 4.3 µM | 208 | 22.2 µM·h | 1.2 µM |
| 34 µm | 21.3 10^-7cm2/sec |  | COCCCc1n[n+]([O-])c2ccccc2[n+]1[O-] | 86 | 6.9 µM | 272 | 26.7 µM·h | 2.4 µM |
|  |  | 34 mM | Cl.[O-][n+]1nc(CCO)[n+]([O-])c2ccccc21 |  |  |  |  |  |
|  |  | 10 mM | CCc1n[n+]([O-])c2ccc(OCCCO)cc2[n+]1[O-].Cl |  |  |  |  |  |

| Compound | Penetration half distance [2] | D [5] | solubility [8] | Ratio IC50 [1] | IC50 [3] | Ratio IC50 [4] | Activity [6] | IC50 [7] |
| --- | --- | --- | --- | --- | --- | --- | --- | --- |
| COCCc1n[n+]([O-])c2ccccc2[n+]1[O-].Cl |  |  | > 21 mM |  |  |  |  |  |
| CCc1n[n+]([O-])c2cc(OCCCN3CCOCC3)ccc2[n+]1[O-].Cl |  |  | > 48 mM |  |  |  |  |  |
| CCc1n[n+]([O-])c2ccc(OC)cc2[n+]1[O-].Cl |  |  | 3 mM |  |  |  |  |  |
| CCc1n[n+]([O-])c2ccc(OCCN3CCCCC3)cc2[n+]1[O-].Cl |  |  | > 48 mM |  |  |  |  |  |
| CCc1n[n+]([O-])c2ccc(OCCCN3CCOCC3)cc2[n+]1[O-].Cl |  |  | > 47 mM |  |  |  |  |  |
| CCc1n[n+]([O-])c2ccc(OCCN(C)C)cc2[n+]1[O-].Cl |  |  | > 49 mM |  |  |  |  |  |
| CCc1n[n+]([O-])c2ccccc2[n+]1[O-].Cl |  |  | 15 mM |  |  |  |  |  |
